Test results published in ChEMBL document CHEMBL2384959, “Sesquiterpenes and alkaloids from the roots of Alangium chinense” (J Nat Prod, 2013).
Calls of active or inactive are those of the source. No cut-off for these calls is given here.

What was measured:
Coxsackievirus = experiment: Antiviral activity against Coxsackievirus B3 infected in african green monkey Vero cells assessed as inhibition of virus-induced cytopathic effect; format: functional, organism-based
Procedure, shortened: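 Confluent Vero monolayers infected with 100 TCID50 Cox B3; 1 h adsorption at 37 °C, PBS wash, then maintenance medium (MEM + 2% FBS) ± graded compound concentrations at 37 °C. CPE scored once virus control reached 4+; IC50 by Reed and Muench. Ribavirin positive control.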

Bel-7402 = experiment: Cytotoxicity against human Bel7402 cells by MTT assay; format: functional, cell-based
A549 = experiment: Cytotoxicity against human A549 cells by MTT assay; format: functional, cell-based
BGC-823 = experiment: Cytotoxicity against human BGC823 cells by MTT assay; format: functional, cell-based
A2780 = experiment: Cytotoxicity against human A2780 cells by MTT assay; format: functional, cell-based
HCT-8 = experiment: Cytotoxicity against human HCT8 cells by MTT assay; format: functional, cell-based
Liver microsomes = experiment: Antioxidant activity in rat liver microsome assessed as inhibition of Fe2+-cysteine-induced lipid peroxidation after 15 mins; format: functional
Procedure, shortened: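 Rat liver microsomes (1.0 mg microsomal protein in 1 mL 0.1 M PBS, pH 7.4) incubated with […] cysteine plus test sample, 37 °C, 15 min; peroxidation started with 0.05 mM FeSO4. […] Vitamin E positive control.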

BV-2 = experiment: Inhibition of LPS-induced nitric oxide production in […] BV2 cells after 24 hrs by spectrophotometry; format: functional, cell-based; details: Mus musculus, BV-2, 24 h
Procedure, shortened: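 BV2 microglial cells pre-cultured 24 h, then exposed to a range of concentrations and stimulated with E. coli 055:B5 LPS (300 ng/mL) for 24 h. Nitrite in the supernatant was measured with Griess reagent (1% sulfanilamide in 5% H3PO4 plus 0.1% N-(1-naphthyl)ethylenediamine, 1:1) for 20 min at room temperature, read at 550 nm against a sodium nitrite standard curve. Untreated cells served as negative control and curcumin as positive control.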

## NC(=O)c1ncn([C@@H]2O[C@H](CO)[C@@H](O)[C@H]2O)n1 [RIBAVIRIN]
Coxsackievirus
  IC50: 222 µM

## CC1=C2OC[C@@H](C)c3c(O)cc(C)c(c32)C(=O)C1=O
Bel-7402
  Activity: inactive
A549
  Activity: inactive
BGC-823
  Activity: inactive
A2780
  Activity: inactive
HCT-8
  Activity: inactive
Coxsackievirus
  IC50: 3.1 µM
Liver microsomes; read-out: IC50
  IC50: 17.8 µM

## Cc1cc2c(c(O)c1O)[C@@H](C)CC[C@@H]2C(C)C [(1S,4R)-7,8-DIHYDROXYCALAMENENE]
Bel-7402
  Activity: inactive
A549
  Activity: inactive
BGC-823
  Activity: inactive
A2780
  Activity: inactive
HCT-8
  Activity: inactive
Coxsackievirus
  IC50: 7.4 µM
Liver microsomes
  IC50: Not Active

## COC(=O)c1c(O)cc(C(C)C)c2cc(C)c(O)cc12
Bel-7402
  Activity: inactive
A549
  Activity: inactive
BGC-823
  Activity: inactive
A2780
  Activity: inactive
HCT-8
  Activity: inactive
Coxsackievirus
  IC50: 11.3 µM
Liver microsomes; read-out: IC50
  IC50: 4.9 µM

## COc1c(OC)c2nccc3c4ccccc4n(c1=O)c23 [4,5-DIMETHOXYCANTHIN-6-ONE]
Bel-7402
  Activity: inactive
A549
  Activity: inactive
BGC-823
  Activity: inactive
A2780
  Activity: inactive
HCT-8
  Activity: inactive
Coxsackievirus
  IC50: 7.4 µM
Liver microsomes
  IC50: Not Active

## Cc1cc2c(C(C)C)cc(O)c(C=O)c2cc1O
Bel-7402
  Activity: inactive
A549
  Activity: inactive
BGC-823
  Activity: inactive
A2780
  Activity: inactive
HCT-8
  Activity: inactive
Coxsackievirus
  IC50: 1.4 µM
Liver microsomes; read-out: IC50
  IC50: 14.7 µM

## Cc1cc2c(C(C)C)cc(O)c(C)c2cc1O
Bel-7402
  Activity: inactive
A549
  Activity: inactive
BGC-823
  Activity: inactive
A2780
  Activity: inactive
HCT-8
  Activity: inactive
Coxsackievirus
  IC50: 10.1 µM
Liver microsomes; read-out: IC50
  IC50: 3.8 µM

## Oc1ccccc1CN1CCCC[C@]1(O)c1cccnc1
Bel-7402
  Activity: inactive
A549
  Activity: inactive
BGC-823
  Activity: inactive
A2780
  Activity: inactive
HCT-8
  Activity: inactive

## VITAMIN E
Liver microsomes; read-out: IC50
  IC50: 54.2 µM

## Oc1ccccc1CN1CCCC[C@@H]1c1cccnc1 [(2R)-N-HYDROXYBENZYLANABASINE]
Bel-7402
  Activity: inactive
A549
  Activity: inactive
BV-2
  IC50: > 20 µM
BGC-823
  Activity: inactive
A2780
  Activity: inactive
HCT-8
  Activity: inactive

## CC1=C(O)C(=O)c2c(C)ccc3c(C)cnc1c23
Bel-7402
  Activity: inactive
A549
  Activity: inactive
BGC-823
  Activity: inactive
A2780
  Activity: inactive
HCT-8
  Activity: inactive
Coxsackievirus
  IC50: > 20 µM
Liver microsomes; read-out: IC50
  IC50: 3.9 µM

## Oc1ccccc1CN1CCCC[C@H]1c1cccnc1 [(2S)-N-HYDROXYBENZYLANABASINE]
Bel-7402
  Activity: inactive
A549
  Activity: inactive
BV-2
  IC50: 6.7 µM
BGC-823
  Activity: inactive
A2780
  Activity: inactive
HCT-8
  Activity: inactive

## Oc1ccccc1CN1CCCCC1(O)c1cccnc1 (racemic)
Bel-7402
  Activity: inactive
A549
  Activity: inactive
BGC-823
  Activity: inactive
A2780
  Activity: inactive
HCT-8
  Activity: inactive
Coxsackievirus
  IC50: > 20 µM

## Oc1ccccc1CN1CCCC[C@@]1(O)c1cccnc1
Bel-7402
  Activity: inactive
A549
  Activity: inactive
BGC-823
  Activity: inactive
A2780
  Activity: inactive
HCT-8
  Activity: inactive

## CC1=Cc2c(C(C)C)ccc(C)c2C(=O)C1=O
Bel-7402
  Activity: inactive
A549
  Activity: inactive
BGC-823
  Activity: inactive
A2780
  Activity: inactive
HCT-8
  Activity: inactive
Coxsackievirus
  IC50: > 20 µM
Liver microsomes
  IC50: Not Active

## Cc1cc2c(cc1O)[C@@](C)(O)C(=O)C=C2C(C)C [LACINILENE C]
Bel-7402
  Activity: inactive
A549
  Activity: inactive
BGC-823
  Activity: inactive
A2780
  Activity: inactive
HCT-8
  Activity: inactive
Coxsackievirus
  IC50: 15.4 µM
Liver microsomes; read-out: IC50
  IC50: 39.8 µM

## Cc1cc2c(C(C)C)ccc(C)c2cc1O
Bel-7402
  Activity: inactive
A549
  Activity: inactive
BGC-823
  Activity: inactive
A2780
  Activity: inactive
HCT-8
  Activity: inactive
Coxsackievirus
  IC50: 5.3 µM
Liver microsomes; read-out: IC50
  IC50: 4.3 µM

## COc1cc(/C=C/C(=O)CC(=O)/C=C/c2ccc(O)c(OC)c2)ccc1O [CURCUMIN]
BV-2
  IC50: 3.1 µM

## CO[C@]1(C)C(=O)C=C(C(C)C)c2cc(C)c(O)cc21
Bel-7402
  Activity: inactive
A549
  Activity: inactive
BGC-823
  Activity: inactive
A2780
  Activity: inactive
HCT-8
  Activity: inactive
Coxsackievirus
  IC50: > 20 µM
Liver microsomes; read-out: IC50
  IC50: 23.8 µM

## CC1=C2OCC(C)c3ccc(C)c(c32)C(=O)C1=O (stereo unspecified) [MANSONONE E]
Bel-7402
  Activity: inactive
A549
  Activity: inactive
BGC-823
  Activity: inactive
A2780
  Activity: inactive
HCT-8
  Activity: inactive
Coxsackievirus
  IC50: 4.7 µM
Liver microsomes; read-out: IC50
  IC50: 45.7 µM

## C[C@@H]1CC[C@@H]2C(C)(C)O[C@@H]3[C@H](C)C(=O)C=C1[C@@]32O
Bel-7402
  Activity: inactive
A549
  Activity: inactive
BGC-823
  Activity: inactive
A2780
  Activity: inactive
HCT-8
  Activity: inactive

## Oc1ccccc1CN1CCCCC1c1cccnc1 (racemic)
Bel-7402
  Activity: inactive
A549
  Activity: inactive
BGC-823
  Activity: inactive
A2780
  Activity: inactive
HCT-8
  Activity: inactive
Coxsackievirus
  IC50: > 20 µM
